Screening data as filed in PubChem BioAssay.
The list is not random: actives were taken first. Their share in the collection is about 2.3%.
SDO1 yeast rescue = restores growth of sdo1-depleted yeast; S. cerevisiae sdo1-depleted JHY4D growth rescue, OD600 30 h; hits give high values; pdr5 snq2 efflux-pump mutant strain; z-score at 10 µM; hit rate 0.21% among 140,000; AID 817;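 active = z-score above 3 at both the 24 hr and the 30 hr optical density reads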;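 also: z-score against mean and SD of all compound wells on the same plate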
Autophagy HCS = alters autophagy in cells. MEF GFP-LC3 puncta imaging; test concentration mostly 10 µM. calls only at 10 µM (by protocol). hit rate 0.98% among 190,000. AID 463193;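 active = percentage of spot-positive cells more than 3 SD above its plate mean, without a fluorescence outlier flag or 80% toxicity; inconclusive = no clear call, values can overlap the other calls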;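 also: spot-positive cell cutoff set from DMSO-treated cells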
Ins promoter up = MIN6 insulin promoter up-regulation; hit rate 0.3% among 190,000; MIN6 insulin promoter-GFP reporter, high-content imaging; hits give high values; z-score at 5 µM;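 active = z-score above 3 at 5 µM with at least 500 cells counted in the well; inconclusive = wells under 500 cells, flagged as cytotoxic or low count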
ABCG2 inh = human ABCG2 inhibition, ABCB1 as counter-screen; IgMXP3 cells, JC-1 efflux, flow cytometry; hit rate 0.1% among 190,000; inhibition, % at 6.6 µM; Q9UNQ0;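 active = inhibition above 80%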;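 also: 0% = DMSO and 100% = nicardipine control wells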
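Read-out basis: Efflux inhibition in percent versus controls | Test system: ABCG2 IgMXP3 and barcoded ABCB1 CCRF-Adr cell mix | Quantity: 3 million cells/mL in well | Schedule: 10 min at 25 °C | Control set: Nicardipine as high control, DMSO as low control | Reagent: JC-1 as fluorescent efflux pump substrate | Signal: Flow cytometry of retained JC-1 fluorescence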
ABCB1 block = human ABCB1 inhibition, ABCG2 as counter-screen. P08183. CCRF-Adr cells, JC-1 efflux, flow cytometry. inhibition, % at 6.6 µM. hit rate 0.067% among 190,000. AID 1326; in the data active = inhibition above about 40%;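 also: 0% = vehicle and 100% = reference inhibitor; higher value means more JC-1 retained so stronger ABCB1 efflux block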
ROMK mod = modulators of human ROMK potassium channel | Tet-inducible ROMK, thallium flux fluorescence; actives lie on both sides | B-score at 10 µM | hit rate 2% among 130,000 | AID 1918;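 active = signal ratio slope over the read window, or its plate-corrected B-score, at least 3 SD from the plate mean, either direction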;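 also: B-score of the F/F0 ratio slope over 7 to 12 s after thallium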
Target sequence (P48048 whole entry, looked up): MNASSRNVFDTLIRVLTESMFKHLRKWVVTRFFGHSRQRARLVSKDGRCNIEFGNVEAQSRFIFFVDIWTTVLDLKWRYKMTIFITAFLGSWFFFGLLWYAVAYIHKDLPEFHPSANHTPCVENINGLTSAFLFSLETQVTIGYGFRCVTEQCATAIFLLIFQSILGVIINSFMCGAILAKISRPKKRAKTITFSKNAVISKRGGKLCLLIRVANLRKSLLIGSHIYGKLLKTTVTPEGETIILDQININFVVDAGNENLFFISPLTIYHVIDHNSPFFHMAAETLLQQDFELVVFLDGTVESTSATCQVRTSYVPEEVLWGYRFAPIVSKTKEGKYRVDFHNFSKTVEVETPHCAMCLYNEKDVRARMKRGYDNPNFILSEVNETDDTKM
ROMK hit retest = human ROMK channel modulation, retest confirmation; ROMK thallium flux, fluorescence ratio; hits give low values; shares compounds with ROMK mod; hit rate 54% among 3,000; normalized thallium flux (F/F0 slope) at 10 µM;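 active = Flux at 10 µM at least 3 SD below or above vehicle control mean in one or both replicates; inconclusive = no clear call, values can overlap the other calls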
Active calls of the source: *; i = inactive; ? = inconclusive; / = no result shown; + = active, no number.

SMILES	SDO1 yeast rescue	Autophagy HCS	Ins promoter up	ABCG2 inh	ABCB1 block	ROMK mod	ROMK hit retest
CC(C)C(c1nnnn1Cc1ccc(F)cc1)N1CCN(Cc2ccc3c(c2)OCO3)CC1 (stereo not drawn)	1.9	i	/	32	4	-2.3*	0.054*
CC1=CC(C)(C)N(C(=O)CNC2CCCC2)c2cc(C)ccc21	/	i	-1.1	1	0	-4*	0.05*
CC(C)CCNC(=O)CN(Cc1ccc2c(c1)OCO2)C(=O)Cn1nnc(-c2cccs2)n1	0.47	i	-0.5	18	2	-3.1*	0.068*
O=C(/C=C/c1ccco1)c1ccc(NC(=O)C23CC4CC(CC(C4)C2)C3)cc1	-1.7	i	-0.33	-2	0	-0.21	/
CCOC(=O)c1[nH]c2ccc(OC)cc2c1NC(=O)OC	1.4	i	1.6	0	0	/	?
CCN(CC(=O)Nc1ccc(C(=O)Nc2ccc(OC)cc2)cc1)Cc1nc2ccccc2c(=O)[nH]1	/	/	0.17	/	/	/	/
CCc1ccc2c(c1)C(O)(CC(=O)c1cccs1)C(=O)N2 (stereo not drawn)	/	i	-0.07	1	0	-0.24	/
O=C(NC(Nc1nc2ccc([N+](=O)[O-])cc2s1)(C(F)(F)F)C(F)(F)F)c1ccccc1Cl	-1.9	i	?	3	0	/	?
COc1ccc(S(=O)(=O)NNC(=O)c2cc3ccccc3o2)cc1	0.47	i	0.54	-5	0	1	/
COc1ccc(/C=C2\N=C(C)OC2=O)cc1[N+](=O)[O-]	/	/	0.65	/	/	/	/
Cc1ccc(OC(=S)Nc2ccc(O)cc2)cc1	-0.27	i	/	0	0	-5.1*	0.043*
CC(=O)n1cc(N(C(=O)CCl)c2ccccc2)c2ccccc21	/	/	?	/	/	-2.8*	?
Cn1c(=O)[nH]c(=O)c2c1nc(Br)n2CCCc1ccccc1	-1.3	i	0.09	4	1	-2.3	/
COc1ccc(Oc2ccccc2/C=C/C(=O)O)cc1	0.64	i	-0.43	0	0	/	/
CC1CCN(S(=O)C23CC4CC(CC(C4)C2)C3)CC1 (stereo not drawn)	/	i	-0.37	-2	-3	0.31	/
CCSc1ccc2cc(OC)ccc2[n+]1CC	/	i	0.17	-1	-1	0.52	/
O=C1c2ccccc2C(=O)N1CCCCN(C(=O)c1cc2ccccc2oc1=O)c1ccc(Cl)cc1	-0.35	i	0.23	-1	0	-2.3*	0.077
CN1CCN(C(=O)C2=C[C@@H](c3ccccc3)C[C@@H](OCCCCO)O2)CC1	/	i	0	1	0	/	/
Cc1cc(Cl)ccc1OCc1cn2cccnc2n1	/	i	0.2	6	1	4.1*	?
CN(C)/C=N/C(=S)Nc1ccccc1Cl	/	i	0.01	0	0	-0.33	/
CN(CCO)c1ccc(-c2nn(C)c(=O)c3ccccc23)cc1[N+](=O)[O-]	/	/	-0.91	/	/	/	/
Cc1nn(CC(O)COc2ccc3c(c2)CCC3)c(C)c1C (stereo not drawn)	0.3	i	-0.25	4	1	-3.7*	0.066*
CN(CCCC(=O)Nc1ccncc1)S(=O)(=O)c1ccc(Cl)cc1	0.12	i	?	21	1	-3.4*	0.065*
Cc1cc(-c2csc(NC(=O)c3cc4ccccc4o3)n2)c(C)n1C	-2.1	i	/	0	-1	/	?
CCOC(=O)C1(CCc2ccccc2)CCN(C(=O)c2cnc(C)cn2)CC1	/	i	/	1	0	0.00014	/
SMILES	SDO1 yeast rescue	Autophagy HCS	Ins promoter up	ABCG2 inh	ABCB1 block	ROMK mod	ROMK hit retest
CC1CCCCN1C(=O)CNCC1CCCO1 (stereo not drawn)	/	i	-0.24	1	2	/	/
COc1ccc(OCC(O)CNC(=O)c2cccs2)cc1 (stereo not drawn)	/	/	0.14	/	/	/	/
CCCCCCCCCCn1ccc(=N)cc1	/	/	?	/	/	-3.6*	?
CCCCC1C2C(=O)N(c3ccc(C)cc3)C(=O)C2ON1c1ccccc1 (stereo not drawn)	/	/	0.01	/	/	0.25	/
CCn1ccc(C(=O)NC2C(=O)N3C(C(=O)O)=C(C)CSC23)n1 (stereo not drawn)	-0.69	i	/	9	1	/	/
CC1(C)Cc2c(C#N)c(NC3CCCCC3)nc(-c3ccco3)c2CO1	-0.54	i	/	-1	0	/	/
CCOC(=O)C1=C(c2ccccc2)NC(N)=NC1c1ccc(OCc2ccc(C(=O)OC)cc2)cc1 (stereo not drawn)	/	/	-0.1	/	/	/	0.053*
